ChEMBL document CHEMBL1144880, “Identification of phenylisoxazolines as novel and viable antibacterial agents active against Gram-positive pathogens” (J Med Chem, 2003)
In brackets after ≈: the same amount, converted by molar mass.

Key:
Type in all cases: functional
[1] = test system: Streptococcus pneumoniae; assay: In vitro minimum inhibitory concentration (MIC) against Streptococcus pneumoniae UC9912
Summary of the method: (§1)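 MIC determined by standard broth microdilution, defined as the lowest drug concentration (µg/mL) inhibiting visible growth.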

[2] = test system: Staphylococcus aureus; assay: In vitro minimum inhibitory concentration (MIC) against Staphylococcus aureus UC12673; summary of the method: as §1
[3] = test system: Haemophilus influenzae; assay: In vitro minimum inhibitory concentration (MIC) against Haemophilus influenzae UC30063; summary of the method: as §1
[4] = test system: Escherichia coli; assay: In vitro minimum inhibitory concentration (MIC) against Escherichia coli UC6674; summary of the method: as §1
[5] = test system: Staphylococcus epidermidis; assay: In vitro minimum inhibitory concentration (MIC) against Staphylococcus epidermidis UC12084; summary of the method: as §1
[6] = test system: Enterococcus faecalis; assay: In vitro minimum inhibitory concentration (MIC) against Enterococcus faecalis UC9217; summary of the method: as §1
[7] = test system: Mus musculus; assay: In Vivo effective dose required for antibacterial activity in a systemic mouse infection model (SMIM) upon peroral administration against Staphylococcus aureus UC9213; settings: po
Summary of the method: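 Compound was given orally at 1 and 5 h after infection. Deaths were monitored for at least 6 days, and ED50 (dose curing 50% of mice) was calculated by probit analysis.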

[8] = test system: Staphylococcus aureus; assay: In vitro minimum inhibitory concentration (MIC) against Staphylococcus aureus UC9213; summary of the method: as §1
[9] = test system: Moraxella catarrhalis; assay: In vitro minimum inhibitory concentration (MIC) against Moraxella catarrhalis UC30610; summary of the method: as §1

| MIC [1] [µg/mL] | MIC [2] [µg/mL] | MIC [3] [µg/mL] | MIC [4] [µg/mL] | MIC [5] [µg/mL] | MIC [6] [µg/mL] | MIC [8] [µg/mL] | MIC [9] [µg/mL] | SMILES | ED50 [7] [mg/kg] |
| --- | --- | --- | --- | --- | --- | --- | --- | --- | --- |
| 0.5 (≈ 1.4 µM) | 2 (≈ 5.6 µM) | > 16 | > 16 | 1 (≈ 2.8 µM) | 4 (≈ 11.2 µM) | 2 (≈ 5.6 µM) | 8 (≈ 22.4 µM) | CC(=O)NC[C@H]1CC(c2ccc(C3=CCN(C(=O)CO)CC3)cc2)=NO1 | 6 |
| 0.5 (≈ 1.26 µM) | 1 (≈ 2.52 µM) | 16 (≈ 40.4 µM) | > 16 | 0.5 (≈ 1.26 µM) | 2 (≈ 5.05 µM) | 2 (≈ 5.05 µM) | 8 (≈ 20.2 µM) | CC(=O)NC[C@H]1CC(c2cc(F)c(N3CCN(C(=O)CO)CC3)c(F)c2)=NO1 | 5 |
| 1 (≈ 2.95 µM) | 4 (≈ 11.8 µM) | > 16 | > 16 | 2 (≈ 5.89 µM) | 4 (≈ 11.8 µM) | 4 (≈ 11.8 µM) | 8 (≈ 23.6 µM) | CC(=O)NC[C@H]1CC(c2cc(F)c(N3CCOCC3)c(F)c2)=NO1 | > 20 |
